Active and inactive are the calls of the source. The rule behind the calls is not given here.
Assays:
[1] = system: ZR-75-1; assay: Growth inhibition of human ZR-75-1 cells after 48 hrs by sulforhodamine B assay; type: functional; details: ZR-75-1, 48 h
In short: (§1)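 Cells grown in DMEM with 10% FBS and 2 mM L-glutamine, plated at densities set by doubling time, and held 24 h before dosing. Exposure was 48 h to 0.1, 1, 10 and 100 µM in triplicate wells. Cells fixed with cold TCA (final 10%) 60 min at 4 °C and stained with 0.4% SRB 20 min. Bound dye eluted in 10 mM Tris base and read at 540 nm (690 nm reference). GI50 is the concentration giving 50% reduction in net protein gain versus control; values are the mean of three determinations.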

[2] = system: MCF7; assay: Growth inhibition of human MCF7 cells after 48 hrs by sulforhodamine B assay; type: functional; details: MCF7, 48 h; in short: as §1
[3] = system: KB; assay: Growth inhibition of human KB cells after 48 hrs by sulforhodamine B assay; type: functional; in short: as §1
[4] = Growth inhibition of human DWD cells after 48 hrs by sulforhodamine B assay; type: functional; in short: as §1
[5] = system: COLO 205; assay: Growth inhibition of human COLO205 cells after 48 hrs by sulforhodamine B assay; type: functional; details: COLO 205, 48 h; in short: as §1
[6] = system: A549; assay: Growth inhibition of human A549 cells after 48 hrs by sulforhodamine B assay; type: functional; details: A549, 48 h; in short: as §1
[7] = system: HOP-62; assay: Growth inhibition of human HOP62 cells after 48 hrs by sulforhodamine B assay; type: functional; details: HOP-62, 48 h; in short: as §1
[8] = system: A2780; assay: Growth inhibition of human A2780 cells after 48 hrs by sulforhodamine B assay; type: functional; details: A2780, 48 h; in short: as §1
[9] = system: COLO 205; assay: Cytotoxicity against human COLO205 cells at 2 uM after 24 hrs by MTT assay; type: functional, cell-based
In short: (§2)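 Colo-205 cells plated at 10,000 per well, left overnight, then exposed 24 h at 2, 4 or 8 µM. MTT added for 2 h at 37 °C, formazan dissolved in extraction buffer, and optical density read at 570 nm against untreated cells.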

[10] = system: COLO 205; assay: Cytotoxicity against human COLO205 cells at 4 uM after 24 hrs by MTT assay; type: functional, cell-based; in short: as §2
[11] = system: COLO 205; assay: Cytotoxicity against human COLO205 cells at 8 uM after 24 hrs by MTT assay; type: functional, cell-based; in short: as §2
[12] = system: COLO 205; assay: Cell cycle arrest in human COLO205 cells assessed as accumulation at G0 phase at 4 uM after 24 hrs by FACS analysis (reference value: 4.29%); type: functional
In short: (§3)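 Colo-205 cells seeded at […] per 60 mm dish and treated 24 h at 4 µM; TSA arm used TSA at 4 µM for 12 h. Cells trypsinised, fixed in ice-cold 70% ethanol 30 min at 4 °C, RNase 1 mg/mL 30 min at 37 °C, then propidium iodide/citrate/Triton stain. DNA content of 20,000 events read by flow cytometry; phase percentages from histograms.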

[13] = system: COLO 205; assay: Cell cycle arrest in human COLO205 cells assessed as accumulation at G1 phase at 4 uM after 24 hrs by FACS analysis (reference value: 60.89%); type: functional; in short: as §3
[14] = system: COLO 205; assay: Cell cycle arrest in human COLO205 cells assessed as accumulation at S phase at 4 uM after 24 hrs by FACS analysis (reference value: 8.91%); type: functional; in short: as §3
[15] = system: COLO 205; assay: Cell cycle arrest in human COLO205 cells assessed as accumulation at G2/M phase at 4 uM after 24 hrs by FACS analysis (reference value: 25.92%); type: functional; in short: as §3
[16] = system: COLO 205; assay: Up-regulation of topoisomerase 2alpha in human COLO205 cells at 4 uM after 24 hrs by Western blotting analysis in presence of HDAC inhibitor, trichostatin A; type: functional, cell-based
In short: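 Colo-205 cells exposed 24 h to test agent plus TSA, each at 4 µM. Western blot of lysates probed for topo-IIα, with β-actin as loading control.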

[17] = system: COLO 205; assay: Induction of apoptosis in human COLO205 cells assessed as down regulation of Bcl-2 at 4 uM after 24 hrs by ELISA; type: functional, cell-based
In short: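 Colo-205 cells treated 24 h at 4 µM, with etoposide and camptothecin as controls. Lysates added to Bcl2-antibody-coated wells, followed by a biotin-conjugated anti-human Bcl2 monoclonal antibody, in a Bcl2 ELISA.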

SMILES	GI50 [1]	GI50 [2]	GI50 [3]	GI50 [4]	GI50 [5]	GI50 [6]	GI50 [7]	GI50 [8]	Activity [9]	Activity [10]	Activity [11]	Activity [12]	Activity [13]	Percentage of cells in S phase [14]	Percentage of cells in G2/M phase [15]	Activity [16]	Activity [17]
COc1cc([C@@H]2c3cc4c(cc3[C@@H](NS(=O)(=O)c3sc(NC(C)=O)nc3C)[C@H]3COC(=O)[C@H]23)OCO4)cc(OC)c1OC	0.17 µM	0.15 µM	0.17 µM	0.14 µM	0.11 µM	0.12 µM	0.16 µM	0.15 µM	–	–	–	–	–	–	–	–	–
COc1cc([C@@H]2c3cc4c(cc3[C@@H](NC(=O)c3ccc(NS(=O)(=O)c5ccc(-c6ccccc6)cc5)cc3)[C@H]3COC(=O)[C@H]23)OCO4)cc(OC)c1OC	2.11 µM	2.3 µM	2.5 µM	2.88 µM	2.8 µM	–	–	2.51 µM	–	–	–	–	–	–	–	–	–
COc1cc([C@@H]2c3cc4c(cc3[C@@H](NS(=O)(=O)c3cccc5nsnc35)[C@H]3COC(=O)[C@H]23)OCO4)cc(OC)c1OC	2.51 µM	2.21 µM	–	–	–	2.71 µM	2.21 µM	2.31 µM	–	–	–	–	–	–	–	–	–
COc1cc([C@@H]2c3cc4c(cc3[C@@H](NC(=O)c3ccc(NS(=O)(=O)c5ccc(Br)s5)cc3)[C@H]3COC(=O)[C@H]23)OCO4)cc(OC)c1OC	2.9 µM	2.71 µM	–	2.5 µM	–	–	2.01 µM	2.11 µM	–	–	–	–	–	–	–	–	–
COc1cc([C@@H]2c3cc4c(cc3[C@@H](NS(=O)(=O)c3ccc(Br)s3)[C@H]3COC(=O)[C@H]23)OCO4)cc(OC)c1OC	0.18 µM	0.13 µM	0.04 µM	0.05 µM	0.04 µM	0.12 µM	0.04 µM	0.06 µM	Active	Active	Active	11.04%	34.67%	16.51%	37.78%	–	–
COc1cc([C@@H]2c3cc4c(cc3[C@@H](NS(=O)(=O)c3cccc5ccccc35)[C@H]3COC(=O)[C@H]23)OCO4)cc(OC)c1OC	2.1 µM	0.09 µM	2.3 µM	2 µM	2.1 µM	0.16 µM	2.4 µM	1.91 µM	–	–	–	–	–	–	–	–	–
COc1cc([C@@H]2c3cc4c(cc3[C@@H](NS(=O)(=O)c3ccc(-c5ccccc5)cc3)[C@H]3COC(=O)[C@H]23)OCO4)cc(OC)c1OC	2.3 µM	2.61 µM	–	2.21 µM	2.71 µM	2 µM	2.01 µM	2.11 µM	–	–	–	–	–	–	–	–	–
COc1cc([C@@H]2c3cc4c(cc3[C@@H](NC(=O)c3ccc(NS(=O)(=O)c5cccc6nsnc56)cc3)[C@H]3COC(=O)[C@H]23)OCO4)cc(OC)c1OC	2.23 µM	0.17 µM	–	2.8 µM	–	–	2.91 µM	2.11 µM	–	–	–	–	–	–	–	–	–
COc1cc([C@@H]2c3cc4c(cc3[C@@H](NC(=O)c3ccc(NS(=O)(=O)c5cccc6ccccc56)cc3)[C@H]3COC(=O)[C@H]23)OCO4)cc(OC)c1OC	2.81 µM	2.32 µM	2 µM	–	2.12 µM	2.6 µM	2.22 µM	2 µM	–	–	–	–	–	–	–	–	–
COc1cc([C@@H]2c3cc4c(cc3[C@@H](NS(=O)(=O)c3cc(Cl)sc3Cl)[C@H]3COC(=O)[C@H]23)OCO4)cc(OC)c1OC	2.5 µM	0.11 µM	2.1 µM	0.15 µM	0.15 µM	0.14 µM	2 µM	0.16 µM	–	–	–	–	–	–	–	–	–
COc1cc([C@@H]2c3cc4c(cc3[C@@H](NS(=O)(=O)c3ccc(S(=O)(=O)c5ccccc5)s3)[C@H]3COC(=O)[C@H]23)OCO4)cc(OC)c1OC	2.11 µM	0.14 µM	2.11 µM	2.61 µM	–	–	–	2.3 µM	–	–	–	–	–	–	–	–	–
COc1cc([C@@H]2c3cc4c(cc3[C@@H](NC(=O)c3ccc(NS(=O)(=O)c5cccc6cccnc56)cc3)[C@H]3COC(=O)[C@H]23)OCO4)cc(OC)c1OC	–	2.9 µM	–	0.14 µM	2.31 µM	2.51 µM	2.61 µM	2.42 µM	–	–	–	–	–	–	–	–	–
CC[C@@]1(O)C(=O)OCc2c1cc1n(c2=O)Cc2cc3ccccc3nc2-1	–	–	–	–	–	–	–	–	–	–	–	–	–	–	–	inactive	Active
COc1cc([C@@H]2c3cc4c(cc3[C@@H](NS(=O)(=O)c3ccc(Oc5ccccc5)cc3)[C@H]3COC(=O)[C@H]23)OCO4)cc(OC)c1OC	2.31 µM	2.21 µM	2.31 µM	2.91 µM	–	2.11 µM	–	2.4 µM	–	–	–	–	–	–	–	–	–
COc1ccc(S(=O)(=O)Nc2ccc(C(=O)N[C@@H]3c4cc5c(cc4[C@@H](c4cc(OC)c(OC)c(OC)c4)[C@H]4C(=O)OC[C@@H]43)OCO5)cc2)cc1	2.12 µM	0.16 µM	–	2.02 µM	2.51 µM	–	2.71 µM	–	–	–	–	–	–	–	–	–	–
COc1cc([C@@H]2c3cc4c(cc3[C@@H](NS(=O)(=O)c3cccc5cccnc35)[C@H]3COC(=O)[C@H]23)OCO4)cc(OC)c1OC	0.08 µM	0.12 µM	0.06 µM	0.17 µM	0.04 µM	0.04 µM	0.06 µM	0.08 µM	Active	Active	Active	3.06%	58.41%	10.35%	28.19%	–	–
COc1cc([C@@H]2c3cc4c(cc3[C@@H](NC(=O)c3ccc(NS(=O)(=O)c5ccc(Oc6ccccc6)cc5)cc3)[C@H]3COC(=O)[C@H]23)OCO4)cc(OC)c1OC	2.9 µM	–	2.01 µM	2.1 µM	–	2.7 µM	2 µM	–	–	–	–	–	–	–	–	–	–
COc1cccc2c1C(=O)c1c(O)c3c(c(O)c1C2=O)C[C@@](O)(C(=O)CO)C[C@@H]3O[C@H]1C[C@H](N)[C@H](O)[C@H](C)O1 [DOXORUBICIN]	–	0.17 µM	0.17 µM	0.1 µM	0.14 µM	–	0.14 µM	0.16 µM	–	–	–	–	–	–	–	–	–

Reference: ChEMBL document CHEMBL1955829, “Synthesis and biological evaluation of 4β-sulphonamido and 4β-[(4'-sulphonamido)benzamide]podophyllotoxins as DNA topoisomerase-IIα and apoptosis inducing agents” (2012)
